In ChEMBL document CHEMBL4364282, “Engineered Substrate for Cyclooxygenase-2: A Pentapeptide Isoconformational to Arachidonic Acid for Managing Inflammation” (J Med Chem, 2019):
Calls of active or inactive are those of the source. The rule behind the calls is not given here. Peptide text beside a SMILES is read from it. * marks the point of attachment. Cbz = O=C(OCc1ccccc1)*

Tests used:
Rattus norvegicus [1] = assay: Analgesic activity in Wistar rat model of acetic-acid-induced writhing assessed as inhibition of writhing numbers at 5 to 10 mg/kg, ip preincubated for 30 mins followed by acetic acid induction and measured for 30 mins relative to control; assay type: functional
Summary of the method: (§1)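 Male Wistar rats (250-300 g) in groups of 5. Writhing (abdominal contraction, trunk twisting, hind-leg extension) was induced by intraperitoneal acetic acid, and writhes were counted. Test doses were 5 and 10 mg/kg, with a vehicle control and indomethacin 10 mg/kg as reference. Data are mean±SEM (n=5), analysed by one-way ANOVA with Tukey's test (p<.05 vs control).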

[2] = biological target: T1, Prostaglandin G/H synthase 1 (Ovis aries, UniProt P05979); assay: Inhibition of ovine COX-1 assessed as reduction in prostaglandin production preincubated for 10 mins followed by arachidonic acid addition and measured after 2 mins by EIA method
T1 sequence (P05979 whole entry): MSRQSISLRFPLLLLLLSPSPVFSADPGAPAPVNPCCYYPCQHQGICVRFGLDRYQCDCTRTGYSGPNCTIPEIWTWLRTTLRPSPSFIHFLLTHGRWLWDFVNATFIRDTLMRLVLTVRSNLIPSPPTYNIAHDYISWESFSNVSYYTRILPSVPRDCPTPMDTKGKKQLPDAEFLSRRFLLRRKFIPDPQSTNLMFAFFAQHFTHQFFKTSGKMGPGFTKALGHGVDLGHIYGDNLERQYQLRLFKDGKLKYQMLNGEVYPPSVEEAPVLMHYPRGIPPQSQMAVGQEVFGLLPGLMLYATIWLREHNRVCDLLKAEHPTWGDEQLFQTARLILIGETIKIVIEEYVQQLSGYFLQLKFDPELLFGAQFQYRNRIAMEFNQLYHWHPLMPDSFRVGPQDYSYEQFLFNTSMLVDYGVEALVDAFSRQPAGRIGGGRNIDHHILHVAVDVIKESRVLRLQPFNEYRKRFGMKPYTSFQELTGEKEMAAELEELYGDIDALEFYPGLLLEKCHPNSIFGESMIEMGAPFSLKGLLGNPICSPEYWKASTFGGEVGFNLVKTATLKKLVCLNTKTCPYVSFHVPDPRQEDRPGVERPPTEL

Rattus norvegicus [3] = assay: Analgesic activity in Wistar rat model of formalin-induced hyperalgesia assessed as reduction in number of formalin-evoked paw flinching during neurogenic phase at 10 mg/kg preincubated for 30 mins followed by formalin treatment and measured during first 5 mins post formalin injection relative to control; assay type: functional; parameters: scale not given: the % may be the effect or the level left
Summary of the method: (§2)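 Formalin paw test in male Wistar rats (250-300 g), 5 per group. Flinching was counted separately in the neurogenic and inflammatory phases. Modulator studies used pre-treatment with substance P, L-NAME or L-arginine (NO precursor) in three groups each. Data are mean±SEM (n=5), analysed by one-way ANOVA with Tukey's test (p<.05 vs control).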

[4] = biological target: Prostaglandin G/H synthase 1 (Homo sapiens, UniProt P23219); assay: Inhibition of COX-1 in human whole blood assessed as reduction in calcium ionophore A23187-stimulated thromboxane B2 production by measuring thromboxane B2 level at 1 uM preincubated for 60 mins followed by calcium ionophore A23187 stimulation and measured after 30 mins by ELISA (reference value: 1.4 ng/mL); assay type: tissue-based; conditions: 0.5 h
Summary of the method: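 Human whole blood stimulated with calcium ionophore to drive COX-1, with thromboxane B2 formation measured. The test concentration was 1 μM, and indomethacin 1 μM served as reference.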

Rattus norvegicus [5] = assay: Analgesic activity in Wistar rat model of formalin-induced hyperalgesia assessed as reduction in number of formalin-evoked paw flinching during inflammatory phase at 10 mg/kg preincubated for 30 mins followed by formalin treatment and measured after 15 to 30 mins relative to control; assay type: functional; parameters: scale not given: the % may be the effect or the level left; summary of the method: as §2
Rattus norvegicus [6] = assay: Analgesic activity in Wistar rat model of formalin-induced hyperalgesia assessed as reduction in number of formalin-evoked paw flinching during neurogenic phase at 10 mg/kg administered intraperitoneally 30 mins after substance P injection followed by formalin induction after 30 mins and measured during first 5 mins post formalin injection; assay type: functional, organism-based; summary of the method: as §2
Rattus norvegicus [7] = assay: Analgesic activity in Wistar rat model of formalin-induced hyperalgesia assessed as reduction in number of formalin-evoked paw flinching during neurogenic phase at 10 mg/kg administered intraperitoneally 30 mins after nitric oxide precursor L-arginine injection followed by formalin induction after 30 mins and measured during first 5 mins post formalin injection; assay type: functional, organism-based; summary of the method: as §2
Rattus norvegicus [8] = assay: Analgesic activity in Wistar rat model of formalin-induced hyperalgesia assessed as reduction in number of formalin-evoked paw flinching during inflammatory phase at 10 mg/kg administered intraperitoneally 30 mins after substance P injection followed by formalin induction after 30 mins and measured after 15 to 30 mins post formalin injection; assay type: functional, organism-based; summary of the method: as §2
Rattus norvegicus [9] = assay: Analgesic activity in Wistar rat model of formalin-induced hyperalgesia assessed as reduction in number of formalin-evoked paw flinching during inflammatory phase at 10 mg/kg administered intraperitoneally 30 mins after nitric oxide precursor L-arginine injection followed by formalin induction after 30 mins and measured after 15 to 30 mins post formalin injection; assay type: functional, organism-based; summary of the method: as §2
Rattus norvegicus [10] = assay: Analgesic activity in Wistar rat model of formalin-induced hyperalgesia assessed as reduction in number of formalin-evoked paw flinching during neurogenic phase at 10 mg/kg administered intraperitoneally 30 mins after NOS inhibitor L-NAME injection followed by formalin induction after 30 mins and measured during first 5 mins post formalin injection; assay type: functional, organism-based; summary of the method: as §2
Rattus norvegicus [11] = assay: Analgesic activity in Wistar rat model of formalin-induced hyperalgesia assessed as reduction in number of formalin-evoked paw flinching during inflammatory phase at 10 mg/kg administered intraperitoneally 30 mins after NOS inhibitor L-NAME injection followed by formalin induction after 30 mins and measured after 15 to 30 mins post formalin injection; assay type: functional, organism-based; summary of the method: as §2
Rattus norvegicus [12] = assay: Anti-inflammatory activity in Wistar rat assessed as inhibition of carrageenan-induced paw edema at 10 mg/kg, ip preincubated for 1 hr followed by carrageenan challenge and measured for 6 hrs; assay type: functional, organism-based
Summary of the method: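 Carrageenan-induced paw inflammation in male Wistar rats (250-300 g), three groups of 5 animals. Data are mean±SEM (n=5), analysed by one-way ANOVA with Tukey's multiple range test (p<.05 vs control).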

[13] = Acute toxicity in Wistar rat assessed as induction of morphological lesions in myocardium at 2000 mg/kg, po measured after 14 days by histological analysis; assay type: organism-based; conditions: in vivo, 336 h
Summary of the method: (§3)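 Acute oral toxicity per OECD guideline: rats fasted 4 h, then vehicle or single dose of 50, 300 or 2000 mg kg^-1; three rats per group. Animals observed for 14 days; one animal from the high-dose group and one control then sacrificed for tissue histology examined for lesions. Male Wistar rats, 250-300 g.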

[14] = Acute toxicity in Wistar rat assessed as induction of morphological lesions in kidney at 2000 mg/kg, po measured after 14 days by histological analysis; assay type: organism-based; conditions: in vivo, 336 h; summary of the method: as §3
[15] = Acute toxicity in Wistar rat assessed as induction of morphological lesions in liver at 2000 mg/kg, po measured after 14 days by histological analysis; assay type: organism-based; conditions: in vivo, 336 h; summary of the method: as §3
[16] = Drug metabolism in Wistar rat assessed as 2-((S)-2-((S)-1-(2-aminoacetyl)pyrrolidine-2-carboxamido)propanamido)acetic acid formation at 10 mg/kg, ip measured after 6 hrs by LC-MS analysis; assay type: ADME, organism-based; conditions: in vivo
Summary of the method: (§4)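 Blood serum was taken from treated rats at 30, 60, 90 and 120 min. Proteins were removed by centrifugation, and the supernatants were analysed by LC-MS with HRMS identification of peptide fragments. Breakdown was assessed up to 6 h.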

[17] = Drug metabolism in Wistar rat assessed as (S)-1-(2-((S)-2-aminopropanamido)acetyl)pyrrolidine-2-carboxylic acid formation at 10 mg/kg, ip measured after 6 hrs by LC-MS analysis; assay type: ADME, organism-based; conditions: in vivo; summary of the method: as §4
[18] = Drug metabolism in Wistar rat assessed as (S)-2-((S)-1-(2-((S)-2-aminopropanamido)acetyl)pyrrolidine-2-carboxamido)propanoic acid formation at 10 mg/kg, ip measured after 6 hrs by LC-MS analysis; assay type: ADME, organism-based; conditions: in vivo; summary of the method: as §4
[19] = Drug metabolism in Wistar rat assessed as methyl 2-((S)-2-((S)-1-(2-aminoacetyl)pyrrolidine-2-carboxamido)propanamido)acetate formation at 10 mg/kg, ip measured after 6 hrs by LC-MS analysis; assay type: ADME, organism-based; conditions: in vivo; summary of the method: as §4
[20] = Drug metabolism in Wistar rat assessed as 2-((S)-2-((S)-1-(2-((S)-2-aminopropanamido)acetyl)pyrrolidine-2-carboxamido)propanamido)acetic acid formation at 10 mg/kg, ip measured after 6 hrs by LC-MS analysis; assay type: ADME, organism-based; conditions: in vivo; summary of the method: as §4
[21] = biological target: T2, Prostaglandin G/H synthase 2 (Homo sapiens, UniProt P35354); assay: Substrate activity at COX-2 (unknown origin) in DMSO-d6 assessed as chemical shift of NH protons of alanine residues by 1H NMR analysis; assay type: ADME
T2 sequence (P35354 whole entry): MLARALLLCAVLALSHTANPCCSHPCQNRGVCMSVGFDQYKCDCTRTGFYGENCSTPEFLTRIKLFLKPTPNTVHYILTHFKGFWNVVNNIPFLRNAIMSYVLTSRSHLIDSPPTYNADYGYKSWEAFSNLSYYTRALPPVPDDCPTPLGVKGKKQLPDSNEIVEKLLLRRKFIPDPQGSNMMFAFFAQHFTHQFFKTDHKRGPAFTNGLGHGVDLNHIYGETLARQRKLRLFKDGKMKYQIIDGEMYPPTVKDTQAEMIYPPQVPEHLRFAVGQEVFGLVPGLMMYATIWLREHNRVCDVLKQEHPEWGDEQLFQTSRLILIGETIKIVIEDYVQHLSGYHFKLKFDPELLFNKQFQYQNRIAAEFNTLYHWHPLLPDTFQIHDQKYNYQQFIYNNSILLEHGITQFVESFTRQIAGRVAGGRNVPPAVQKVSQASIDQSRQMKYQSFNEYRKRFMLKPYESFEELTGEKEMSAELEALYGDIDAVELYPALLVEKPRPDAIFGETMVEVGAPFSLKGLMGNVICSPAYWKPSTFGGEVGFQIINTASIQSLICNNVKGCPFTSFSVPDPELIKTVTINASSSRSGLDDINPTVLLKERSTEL

[22] = biological target: T2, Prostaglandin G/H synthase 2; assay: Substrate activity at COX-2 (unknown origin) in DMSO-d6 assessed as chemical shift of NH protons of glycine residues by 1H NMR analysis; assay type: ADME
Rattus norvegicus [23] = assay: Analgesic activity in Wistar rat model of acetic-acid-induced writhing assessed as inhibition of writhing numbers at 10 mg/kg, ip preincubated for 30 mins followed by acetic acid induction and measured for 30 mins; assay type: functional, organism-based; summary of the method: as §1
[24] = substrate: CCCCC/C=C\C/C=C\C/C=C\C/C=C\CCCC(=O)O; assay: (§5) Substrate activity at COX-2 (unknown origin) in pH 7.5 HEPES buffer assessed as enzyme-mediated test compound metabolism by measuring Km by LC-MS analysis; assay type: ADME, Homo sapiens
[25] = substrate: COC(=O)CNC(=O)[C@H](C)NC(=O)[C@@H]1CCCN1C(=O)CNC(=O)[C@H](C)N; assay: as §5; assay type: ADME, Homo sapiens

Sequence of Prostaglandin G/H synthase 1 (Homo sapiens, UniProt P23219) (P23219 whole entry): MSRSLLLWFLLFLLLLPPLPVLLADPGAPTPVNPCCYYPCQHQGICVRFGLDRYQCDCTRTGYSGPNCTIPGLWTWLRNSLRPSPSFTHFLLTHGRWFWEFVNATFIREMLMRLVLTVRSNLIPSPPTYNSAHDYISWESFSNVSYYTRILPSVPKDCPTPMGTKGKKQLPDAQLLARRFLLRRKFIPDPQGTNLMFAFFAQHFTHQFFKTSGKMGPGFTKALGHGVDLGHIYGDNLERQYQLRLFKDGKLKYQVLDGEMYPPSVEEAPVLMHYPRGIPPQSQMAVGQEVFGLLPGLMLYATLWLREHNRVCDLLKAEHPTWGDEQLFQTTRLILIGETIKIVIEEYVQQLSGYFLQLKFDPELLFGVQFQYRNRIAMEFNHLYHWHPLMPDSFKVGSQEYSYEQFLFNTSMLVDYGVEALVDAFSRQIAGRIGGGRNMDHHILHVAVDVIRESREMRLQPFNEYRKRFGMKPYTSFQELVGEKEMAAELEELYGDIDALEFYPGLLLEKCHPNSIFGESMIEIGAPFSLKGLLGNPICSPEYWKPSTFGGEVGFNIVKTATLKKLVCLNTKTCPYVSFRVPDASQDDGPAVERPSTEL

COC(=O)[C@H](Cc1ccccc1)NC(=O)[C@@H]1CCCN1C(=O)CNC(=O)[C@H](CCSC)NC(=O)OCc1ccccc1 (Cbz-MGPF-OMe)
Activity (Rattus norvegicus [1]): Active
IC50 [2]: 500 nM

COC(=O)CNC(=O)[C@H](C)NC(=O)[C@@H]1CCCN1C(=O)CNC(=O)[C@H](C)N (H-AGPAG-OMe)
Activity (Rattus norvegicus [3]): 56%
Activity (Rattus norvegicus [1]): 80%
Activity [4]: 1.2 ng/mL
Activity (Rattus norvegicus [5]): 80%
Activity (Rattus norvegicus [6]): inactive
Activity (Rattus norvegicus [7]): inactive
Activity (Rattus norvegicus [8]): inactive
Activity (Rattus norvegicus [9]): inactive
Activity (Rattus norvegicus [10]): Active
Activity (Rattus norvegicus [11]): Active
Activity (Rattus norvegicus [12]): Active
Activity [13]: Non-Toxic
Activity [14]: Non-Toxic
Activity [15]: Non-Toxic
Drug metabolism [16]: Metabolite_Detected
Drug metabolism [17]: Metabolite_Detected
Drug metabolism [18]: Metabolite_Detected
Drug metabolism [19]: Metabolite_Detected
Drug metabolism [20]: Metabolite_Detected
Activity [21]: Active
Activity [22]: Active

COc1ccc2c(c1)c(CC(=O)O)c(C)n2C(=O)c1ccc(Cl)cc1 [INDOMETHACIN]
Activity (Rattus norvegicus [3]): inactive
Activity (Rattus norvegicus [23]): Active
Activity [4]: 0.7 ng/mL
Activity (Rattus norvegicus [5]): Active
Activity (Rattus norvegicus [12]): Active

B1: Prostaglandin G/H synthase 2 (Homo sapiens) (protein)
chain: MLARALLLCAVLALSHTANPCCSHPCQNRGVCMSVGFDQYKCDCTRTGFYGENCSTPEFLTRIKLFLKPTPNTVHYILTHFKGFWNVVNNIPFLRNAIMSYVLTSRSHLIDSPPTYNADYGYKSWEAFSNLSYYTRALPPVPDDCPTPLGVKGKKQLPDSNEIVEKLLLRRKFIPDPQGSNMMFAFFAQHFTHQFFKTDHKRGPAFTNGLGHGVDLNHIYGETLARQRKLRLFKDGKMKYQIIDGEMYPPTVKDTQAEMIYPPQVPEHLRFAVGQEVFGLVPGLMMYATIWLREHNRVCDVLKQEHPEWGDEQLFQTSRLILIGETIKIVIEDYVQHLSGYHFKLKFDPELLFNKQFQYQNRIAAEFNTLYHWHPLLPDTFQIHDQKYNYQQFIYNNSILLEHGITQFVESFTRQIAGRVAGGRNVPPAVQKVSQASIDQSRQMKYQSFNEYRKRFMLKPYESFEELTGEKEMSAELEALYGDIDAVELYPALLVEKPRPDAIFGETMVEVGAPFSLKGLMGNVICSPAYWKPSTFGGEVGFQIINTASIQSLICNNVKGCPFTSFSVPDPELIKTVTINASSSRSGLDDINPTVLLKERSTEL
Km [24]: 210 µM
kcat [24]: 200 s⁻¹
kcat/Km [24]: 950000 M⁻¹ s⁻¹
Km [25]: 21 µM
kcat [25]: 13.2 s⁻¹
kcat/Km [25]: 630000 M⁻¹ s⁻¹
